Measured values from ChEMBL document CHEMBL2146467, “Generation and exploration of new classes of antitubercular agents: The optimization of oxazolines, oxazoles, thiazolines, thiazoles to imidazo[1,2-a]pyridines and isomeric 5,6-fused scaffolds” (Bioorg Med Chem, 2012).
Converted amounts (≈) assume the structure as drawn.

Columns and labels:
[1] = test system: Mycobacterium tuberculosis; assay: Antimycobacterial activity against Mycobacterium tuberculosis H37Rv ATCC 27294 culture in GAS media after 7 days by microplate alamar blue assay; format: functional; conditions: H37Rv ATCC 27294, 168 h
Summary of the method: (§1)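 Replicating Mtb H37Rv. The MIC is the concentration that inhibits growth of 90% of organisms. Media by line: GAS is glycerol-alanine-salts. GAST is iron-deficient glycerol-alanine-salts with Tween 80. 7H12 is 7H9 broth base with BSA, casein hydrolysate, catalase and palmitic acid. Values are reported in μM.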

[2] = test system: Mycobacterium tuberculosis; assay: Antimycobacterial activity against Mycobacterium tuberculosis H37Rv ATCC 27294 culture in GAST media after 7 days by microplate alamar blue assay; format: functional; conditions: H37Rv ATCC 27294, 168 h; summary of the method: as §1
[3] = Chemical stability in simulated gastric fluid assessed as compound remaining at 50 uM after 15 mins by LC/MS analysis; format: physicochemical; conditions: read-out: Stability
[4] = Metabolic stability in Sprague-Dawley rat liver microsomes assessed as compound remaining at 20 uM after 15 mins by LC/MS analysis; format: ADME, Microsome; conditions: read-out: Stability

Structure (SMILES) | MIC90 [1] [µM] | MIC90 [2] [µM] | remaining at 0.25 h, 50 µM [3] [%] | remaining at 0.25 h, 20 µM [4] [%]
CCOC(=O)c1c(-c2ccccc2)nc2ccc(Cl)cn12 | 63.1 (≈ 19 µg/mL) | > 128 |  | 
CCOC(=O)c1c(-c2ccccc2)nc2ccccn12 | 86.5 (≈ 23 µg/mL) | 68.2 (≈ 18.2 µg/mL) |  | 
O=C(OCc1ccccc1)[C@@H]1COC(c2ccc(F)c([N+](=O)[O-])c2)=N1 |  |  | 0.6 | 11.3
O=C(OCc1ccccc1)[C@@H]1COC(c2ccccc2OCc2ccccc2)=N1 |  |  | 0.8 | 5.2
O=C(OCc1ccccc1)c1coc(-c2ccccc2OCc2ccccc2)n1 |  |  | 2.9 | 3.5
COc1ccc(-c2nc(C(=O)OCc3ccccc3)co2)cc1 |  |  | 2.1 | 11.8
O=C(OCc1ccccc1)c1coc(-c2ccc(F)c([N+](=O)[O-])c2)n1 |  |  | 0.9 | 10.9
O=C(OCc1ccccc1)c1coc(-c2ccccc2Cl)n1 |  |  | 1.1 | 7.9
CCOC(=O)c1c(C)nc2cc(C)ccn12 | 65.1 (≈ 14.2 µg/mL) | 64.1 (≈ 14 µg/mL) |  | 
CCOC(=O)c1c(-c2ccccc2)nc2cc(C)ccn12 | 55.1 (≈ 15.4 µg/mL) | 71.3 (≈ 20 µg/mL) |  | 
CCOC(=O)c1c(C)nc2cc(C)cc(C)n12 | > 79.5 | > 72.9 |  | 
COc1ccccc1CNC(=O)c1c(C)nc2cc(C)ccn12 |  |  | 100 | 41.6
COc1cccc(CNC(=O)c2c(C)nc3cc(C)ccn23)c1 |  |  | 100 | 94
COc1ccc(CNC(=O)c2c(C)nc3cc(C)ccn23)cc1 |  |  | 100 | 33.6
Cc1ccn2c(C(=O)NCc3ccc(Cl)cc3)c(C)nc2c1 |  |  | 94.3 | 80.7
COc1ccc(C2=N[C@H](C(=O)NCc3ccc(OC)c(OC)c3)CO2)cc1 | > 128 | > 128 |  | 
O=C(NC1CCCCC1)[C@@H]1COC(c2ccc(OC(F)(F)F)cc2)=N1 | 60 (≈ 21.4 µg/mL) | > 64 |  | 
CCCCCCNC(=O)[C@@H]1COC(c2ccc(OC(F)(F)F)cc2)=N1 | 31 (≈ 11.1 µg/mL) | > 64 |  | 
COc1ccc(CNC(=O)c2coc(-c3ccccc3)n2)cc1OC | 81 (≈ 27.4 µg/mL) | > 128 |  | 
O=C(NC1CCCCC1)c1coc(-c2ccccc2)n1 | 14 (≈ 3.78 µg/mL) | 30 (≈ 8.11 µg/mL) |  | 
CCCCCCNC(=O)c1coc(-c2ccccc2)n1 | 22 (≈ 5.99 µg/mL) | 18 (≈ 4.9 µg/mL) |  | 

Structure (SMILES) | MIC90 [1] [µM] | MIC90 [2] [µM] | remaining at 0.25 h, 50 µM [3] [%] | remaining at 0.25 h, 20 µM [4] [%]
COc1ccc(CNC(=O)[C@@H]2CSC(c3ccccc3)=N2)cc1OC | 80 (≈ 28.5 µg/mL) | > 128 |  | 
O=C(NC1CCCCC1)[C@@H]1CSC(c2ccccc2)=N1 | 46 (≈ 13.3 µg/mL) | 56 (≈ 16.2 µg/mL) |  | 
CCCCCCNC(=O)[C@@H]1CSC(c2ccccc2)=N1 | 23 (≈ 6.68 µg/mL) | 58 (≈ 16.8 µg/mL) |  | 
COc1ccc(CNC(=O)c2csc(-c3ccccc3)n2)cc1OC | 58 (≈ 20.6 µg/mL) | 64 (≈ 22.7 µg/mL) |  | 
CCc1ccccc1COC(=O)c1c(C)nc2cc(C)ccn12 |  |  | 100 | 37
Cc1ccn2c(C(=O)NCc3ccccc3Cl)c(C)nc2c1 |  |  | 97.2 | 58.9
CCC(=O)c1ccccc1OC(=O)c1coc(-c2ccccc2)n1 |  |  | 1.8 | 8.7
Cc1cccc(OC(=O)c2coc(-c3ccccc3)n2)c1C |  |  | 2 | 4.9
O=C(Oc1cccc2c1CCCC2)c1coc(-c2ccccc2)n1 |  |  | 1.8 | 14.5
Cc1cc(C)c(OC(=O)c2coc(-c3ccccc3)n2)c(C)c1 |  |  | 1.4 | 22
O=C(Oc1c(Cl)cc(Cl)cc1Cl)c1coc(-c2ccccc2)n1 |  |  | 1.3 | 15.5
O=C(Oc1ccccc1N1CCOCC1)c1coc(-c2ccccc2)n1 |  |  | 0.7 | 5.4
O=C(Oc1ccccc1N1CCCC1)c1coc(-c2ccccc2)n1 |  |  | 0.1 | 11.2
CCC(C)c1ccccc1OC(=O)c1coc(-c2ccccc2)n1 (stereo unspecified) |  |  | 0.2 | 8.3
O=C(Oc1ccc(Cl)cc1Cl)c1coc(-c2ccccc2)n1 |  |  | 0.8 | 17.3
Cc1ccccc1OC(=O)c1coc(-c2ccccc2)n1 |  |  | 1.5 | 13.4
CCCc1ccccc1OC(=O)c1coc(-c2ccccc2)n1 |  |  | 0.9 | 5.4
CC(C)(C)c1cccc(C(C)(C)C)c1OC(=O)c1coc(-c2ccccc2)n1 |  |  | 1.3 | 5.3
Cc1ccc(Cl)c(OC(=O)c2coc(-c3ccccc3)n2)c1 |  |  | 0.9 | 14
CC(C)(C)c1ccccc1OC(=O)c1coc(-c2ccccc2)n1 |  |  | 0.7 | 6.9
CCc1ccccc1OC(=O)c1coc(-c2ccccc2)n1 |  |  | 2.1 | 8.5

Structure (SMILES) | MIC90 [1] [µM] | MIC90 [2] [µM] | remaining at 0.25 h, 50 µM [3] [%] | remaining at 0.25 h, 20 µM [4] [%]
O=C(Oc1ccccc1C(F)(F)F)c1coc(-c2ccccc2)n1 |  |  | 1.2 | 10.7
Cc1ccc(COC(=O)c2coc(-c3ccccc3)n2)c(C)c1 |  |  | 1.4 | 16.9
C[C@H](OC(=O)c1coc(-c2ccccc2)n1)c1ccccc1 |  |  | 5 | 5
Cc1cc(C)c(COC(=O)c2coc(-c3ccccc3)n2)c(C)c1 |  |  | 5.6 | 18.1
Cc1ccccc1COC(=O)c1coc(-c2ccccc2)n1 |  |  | 3.1 | 10.9
O=C(OCc1ccccc1C(F)(F)F)c1coc(-c2ccccc2)n1 |  |  | 0.8 | 7.8
CCc1ccccc1COC(=O)c1coc(-c2ccccc2)n1 |  |  | 3.2 | 3.2
CCCCCCCCOC(=O)c1coc(-c2ccccc2)n1 |  |  | 1.1 | 13.1
O=C(OCC1CC1)c1coc(-c2ccccc2)n1 |  |  | 1.5 | 3.3
O=C(OC1CCCCC1)c1coc(-c2ccccc2)n1 |  |  | 0.5 | 12.1
O=C(Oc1cccc(C(F)(F)F)c1)c1coc(-c2ccccc2)n1 |  |  | 5.5 | 13
O=C(Oc1ccccc1)c1coc(-c2ccccc2)n1 |  |  | 0.2 | 0.2
CCOC(=O)c1c(C(F)(F)F)nc2ccccn12 | > 128 | > 128 |  | 
CCOC(=O)c1cnc2cc(C)c(N)cn12 | > 128 | > 128 |  | 
CCOC(=O)c1c(C)nc2c(C3CCCN3C)cccn12 (stereo unspecified) | > 64 | > 64 |  | 
CCOC(=O)c1c(C)nc2ccc(Cl)cn12 | 93.5 (≈ 22.3 µg/mL) | > 101 |  | 
CCOC(=O)c1coc(-c2ccccc2)n1 | 19.5 (≈ 4.24 µg/mL) | 7.5 (≈ 1.63 µg/mL) |  | 
CCOC(=O)c1nc(-c2ccccc2)oc1C(F)(F)F | > 128 | > 128 |  | 
CCOC(=O)c1nc(-c2ccccc2)oc1C | > 128 | 124 (≈ 28.7 µg/mL) |  | 
CCOC(=O)c1csc(-c2ccc(C)cc2)n1 | 61 (≈ 15.1 µg/mL) | 79 (≈ 19.5 µg/mL) |  | 
CCOC(=O)c1c(-c2ccccc2)nc2ccc(C)cn12 | 55.1 (≈ 15.4 µg/mL) | 41 (≈ 11.5 µg/mL) |  | 
